Active and inactive are the calls of the source. No cut-off for these calls is given here.
Columns and labels:
[1] = target: C-C chemokine receptor type 8 (Homo sapiens, UniProt P51685); test: (§1) Antagonist activity at human CCR8 expressed in CHOK1 cells assessed as inhibition in CCL1-induced beta-arrestin 2 recruitment at 20 uM incubated for 30 mins followed by CCL1 addition and measured after 90 or 180 mins by pathhunter beta-arrestin assay relative to control; format: cell-based
In short: (§2)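 PathHunter beta-arrestin recruitment, antagonist mode, run at DiscoverX. Cells seeded and held at 37 °C, then preincubated with test sample for 30 min at 37 °C or room temperature (1% vehicle). Agonist then added at EC80 for 90 or 180 min. IC50 comes from concentration–response runs in the same format.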

[2] = target: T1, Muscarinic acetylcholine receptor M4 (Homo sapiens) (UniProt P08173); test: as §1, with “Gs/Gi/o-coupled CHRM4” for “CCR8”, “acetylcholine-induced” for “CCL1-induced”, “acetylcholine” for “CCL1”; format: cell-based; in short: as §2
T1 sequence (whole entry): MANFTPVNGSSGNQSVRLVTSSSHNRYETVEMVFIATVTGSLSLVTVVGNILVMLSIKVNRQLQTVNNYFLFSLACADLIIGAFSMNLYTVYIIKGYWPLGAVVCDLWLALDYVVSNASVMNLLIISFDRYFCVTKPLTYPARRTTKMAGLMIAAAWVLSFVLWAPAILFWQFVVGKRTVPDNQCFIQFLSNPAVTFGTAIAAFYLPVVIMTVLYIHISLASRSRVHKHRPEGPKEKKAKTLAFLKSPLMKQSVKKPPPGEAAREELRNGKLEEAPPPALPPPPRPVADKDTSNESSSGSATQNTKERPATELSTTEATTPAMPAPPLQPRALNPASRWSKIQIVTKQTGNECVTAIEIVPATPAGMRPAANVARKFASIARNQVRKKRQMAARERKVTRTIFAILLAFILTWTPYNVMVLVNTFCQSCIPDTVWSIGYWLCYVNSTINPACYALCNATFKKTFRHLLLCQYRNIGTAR

Cannabinoid receptor 1 = Cannabinoid receptor 1 (Homo sapiens, UniProt P21554); test: Antagonist activity at human Gi/o-coupled CNR1 expressed in CHOK1 cells assessed as inhibition in CP55940-induced beta-arrestin 2 recruitment at 20 uM incubated for 30 mins followed by CP55940 addition and measured after 90 or 180 mins by pathhunter beta-arrestin assay relative to control; format: cell-based; in short: as §2
Chain of Cannabinoid receptor 1 (P21554 whole entry): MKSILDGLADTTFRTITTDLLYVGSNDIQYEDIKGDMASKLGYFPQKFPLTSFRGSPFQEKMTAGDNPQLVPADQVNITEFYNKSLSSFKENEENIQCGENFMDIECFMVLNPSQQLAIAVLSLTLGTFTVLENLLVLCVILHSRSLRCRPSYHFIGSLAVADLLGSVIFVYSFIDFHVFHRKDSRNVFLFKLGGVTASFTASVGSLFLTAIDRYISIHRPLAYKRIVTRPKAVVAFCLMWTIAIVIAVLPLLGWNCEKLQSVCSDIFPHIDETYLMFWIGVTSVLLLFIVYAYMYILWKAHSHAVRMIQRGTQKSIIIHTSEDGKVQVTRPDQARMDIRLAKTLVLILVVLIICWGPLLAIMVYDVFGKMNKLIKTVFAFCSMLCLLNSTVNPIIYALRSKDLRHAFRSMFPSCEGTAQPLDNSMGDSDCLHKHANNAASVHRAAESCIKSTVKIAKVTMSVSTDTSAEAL

[3] = target: D(2) dopamine receptor (Homo sapiens) (UniProt P14416); test: Antagonist activity at human Gi/o-coupled DRD2L expressed in CHOK1 cells assessed as inhibition in dopamine-induced beta-arrestin 2 recruitment at 20 uM incubated for 30 mins followed by dopamine addition and measured after 90 or 180 mins by pathhunter beta-arrestin assay relative to control; format: cell-based; in short: as §2
Chain of D(2) dopamine receptor (Homo sapiens) (P14416 whole entry): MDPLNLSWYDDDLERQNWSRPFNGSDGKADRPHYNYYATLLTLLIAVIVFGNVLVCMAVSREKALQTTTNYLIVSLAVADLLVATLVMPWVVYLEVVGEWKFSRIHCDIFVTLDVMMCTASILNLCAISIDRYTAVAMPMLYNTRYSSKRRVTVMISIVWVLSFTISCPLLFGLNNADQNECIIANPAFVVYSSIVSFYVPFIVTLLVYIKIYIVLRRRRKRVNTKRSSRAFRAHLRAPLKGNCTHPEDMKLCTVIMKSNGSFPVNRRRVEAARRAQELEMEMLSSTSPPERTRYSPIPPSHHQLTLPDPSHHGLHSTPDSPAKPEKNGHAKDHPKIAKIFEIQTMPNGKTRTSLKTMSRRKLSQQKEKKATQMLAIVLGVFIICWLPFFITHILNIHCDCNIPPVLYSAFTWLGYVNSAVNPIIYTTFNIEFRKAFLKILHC

[4] = target: T2, Orexin receptor type 2 (Homo sapiens) (UniProt O43614); test: Antagonist activity at human Gq-coupled HCRTR2 expressed in CHOK1 cells assessed as inhibition in Orexin A-induced beta-arrestin 2 recruitment at 20 uM incubated for 30 mins followed by Orexin A addition and measured after 90 or 180 mins by pathhunter beta-arrestin assay relative to control; format: cell-based; in short: as §2
T2 sequence (whole entry): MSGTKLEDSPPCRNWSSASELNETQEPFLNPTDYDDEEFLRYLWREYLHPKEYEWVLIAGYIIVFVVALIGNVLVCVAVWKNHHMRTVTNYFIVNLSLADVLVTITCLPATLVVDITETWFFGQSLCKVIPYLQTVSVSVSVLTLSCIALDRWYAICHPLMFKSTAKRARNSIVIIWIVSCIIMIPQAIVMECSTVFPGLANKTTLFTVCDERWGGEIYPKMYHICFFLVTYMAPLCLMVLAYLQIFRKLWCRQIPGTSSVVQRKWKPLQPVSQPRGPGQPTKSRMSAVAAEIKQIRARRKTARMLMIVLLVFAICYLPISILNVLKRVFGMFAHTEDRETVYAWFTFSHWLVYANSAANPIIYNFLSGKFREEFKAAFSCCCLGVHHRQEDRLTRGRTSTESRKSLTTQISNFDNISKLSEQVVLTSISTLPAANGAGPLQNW

Prostacyclin receptor = Prostacyclin receptor (Homo sapiens, UniProt P43119); test: Antagonist activity at human Gs-coupled PTGIR assessed as inhibition in beraprost-induced beta-arrestin 2 recruitment at 20 uM incubated for 30 mins followed by beraprost- addition and measured after 90 or 180 mins by pathhunter beta-arrestin assay relative to control; in short: as §2
Chain of Prostacyclin receptor (P43119 whole entry): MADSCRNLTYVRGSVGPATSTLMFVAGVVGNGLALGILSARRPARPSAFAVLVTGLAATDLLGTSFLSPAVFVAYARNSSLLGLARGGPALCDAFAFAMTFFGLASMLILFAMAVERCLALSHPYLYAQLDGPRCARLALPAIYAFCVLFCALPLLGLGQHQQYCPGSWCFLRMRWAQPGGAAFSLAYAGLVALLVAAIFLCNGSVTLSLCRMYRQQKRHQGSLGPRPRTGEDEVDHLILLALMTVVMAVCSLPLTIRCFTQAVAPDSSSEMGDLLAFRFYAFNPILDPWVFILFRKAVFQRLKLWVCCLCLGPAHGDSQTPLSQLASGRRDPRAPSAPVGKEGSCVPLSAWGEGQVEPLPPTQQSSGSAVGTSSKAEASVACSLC

[5] = target: T3, Muscarinic acetylcholine receptor M4 (Homo sapiens, UniProt P08173); test: Antagonist activity at human Gs/Gi/o-coupled CHRM4 expressed in CHOK1 cells assessed as inhibition in acetylcholine-induced beta-arrestin 2 recruitment incubated for 30 mins followed by acetylcholine addition and measured after 90 or 180 mins by pathhunter beta-arrestin assay; format: cell-based
T3 sequence (P08173 whole entry): T1 sequence (whole entry)
In short: as §2, with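 “min. […]” for “min.”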

[6] = Stability of compound in pH 4.88 HCl aqueous solution assessed as parent compound remaining at 0.026 mmol measured after 24 hrs; format: physicochemical; conditions: read-out: Stability
In short: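 Acid stability: compound held 24 h at 37 °C in acidic aqueous media at pH 2.0 or pH 4.88. Percent recovery of parent compound was measured.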

Mus musculus [7] = test: Suppression of drug-induced cocaine-seeking behavior in C57BL/6J mouse assessed as reduction in morphine-conditioned place preference at 60 nmol, icv administered 20 mins prior to behavioral morphine addition measured twice weekly for 7 weeks; format: functional, organism-based; conditions: in the assay text read “morphine-seeking” for “cocaine-seeking”
In short: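 Male C57BL/6J mice, 7–11 weeks, 20–33 g. Three-compartment counterbalanced place conditioning. Test agent given i.c.v. in 10% Solutol HS 15/90% saline, 20 min before morphine (10 mg/kg i.p., in 0.9% saline). Mice then confined 40 min in the paired outer chamber. Saline i.p. conditioning in the opposite chamber followed 4 h later. Preference was scored in a 30 min automated test. n = 16–30/group; two-way ANOVA with Tukey post hoc.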

[8] = Toxicity in C57BL/6J mouse assessed as induction of behavioral changes at 60 nmol, icv; conditions: in vivo, icv_or_intrathecal
[9] = Toxicity in C57BL/6J mouse at 60 nmol, icv measured for 2 days by conditioned place preference test; conditions: in vivo, icv_or_intrathecal, 48 h
[10] = target: Histamine H1 receptor (Homo sapiens) (UniProt P35367); conditions: at 20 µM
Chain of Histamine H1 receptor (Homo sapiens) (P35367 whole entry): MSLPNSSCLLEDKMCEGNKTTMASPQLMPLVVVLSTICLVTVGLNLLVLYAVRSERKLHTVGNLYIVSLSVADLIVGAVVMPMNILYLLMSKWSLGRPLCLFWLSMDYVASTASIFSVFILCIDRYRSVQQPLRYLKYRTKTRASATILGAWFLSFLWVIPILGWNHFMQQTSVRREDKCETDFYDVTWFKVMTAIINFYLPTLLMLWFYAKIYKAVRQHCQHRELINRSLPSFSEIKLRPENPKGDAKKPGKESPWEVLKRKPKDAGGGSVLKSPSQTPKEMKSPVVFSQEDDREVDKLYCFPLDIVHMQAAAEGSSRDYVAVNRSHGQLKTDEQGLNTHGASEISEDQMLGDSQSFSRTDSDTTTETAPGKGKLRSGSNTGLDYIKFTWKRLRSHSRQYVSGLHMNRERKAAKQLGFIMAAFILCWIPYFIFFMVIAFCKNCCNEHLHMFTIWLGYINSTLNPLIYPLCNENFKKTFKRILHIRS

Mus musculus [11] = test: Suppression of drug-induced morphine-seeking behavior in C57BL/6J mouse assessed as reduction in stress-induced reinstatement of morphine-CPP at 60 nmol, icv administered 15 mins prior to testing by forced swim test

Chain of C-C chemokine receptor type 8 (P51685 whole entry): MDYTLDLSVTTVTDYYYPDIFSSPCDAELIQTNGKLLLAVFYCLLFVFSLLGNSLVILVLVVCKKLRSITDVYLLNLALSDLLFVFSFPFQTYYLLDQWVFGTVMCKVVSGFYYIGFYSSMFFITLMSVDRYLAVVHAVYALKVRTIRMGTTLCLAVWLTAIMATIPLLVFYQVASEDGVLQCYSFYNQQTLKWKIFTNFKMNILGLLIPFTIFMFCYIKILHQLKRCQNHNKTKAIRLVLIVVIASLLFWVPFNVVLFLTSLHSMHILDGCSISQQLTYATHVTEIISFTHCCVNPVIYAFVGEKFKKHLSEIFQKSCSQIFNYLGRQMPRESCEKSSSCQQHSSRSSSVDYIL

CC[C@@]12CCCN3CCc4c([nH]c5ccccc45)[C@]31N(Cc1cn(Cc3ccccc3)nn1)C(=O)C2
inhibition [1]: 59% | inhibition [2]: 75% | inhibition (Cannabinoid receptor 1): 48% | inhibition [3]: 15% | inhibition [4]: 80% | inhibition (Prostacyclin receptor): 75% | IC50 [5]: 12.5 µM | remaining at 24 h, 0.026 mmol [6]: 99.2% | Activity (Mus musculus [7]): Active | Activity [8]: Non-Toxic | Activity [9]: Non-Toxic | inhibition [10]: 17% | Activity (Mus musculus [11]): Active
